In ChEMBL document CHEMBL4765310, “Discovery of 4-(3,5-dimethoxy-4-(((4-methoxyphenethyl)amino)methyl)phenoxy)-N-phenylaniline as a novel c-myc inhibitor against colorectal cancer in vitro and in vivo” (Eur J Med Chem, 2020):
Active and inactive are the calls of the source. The rule behind the calls is not given here.

Columns and labels:
HCT-116 = experiment: Antiproliferative activity against human HCT-116 cells assessed as inhibition of cell viability measured after 72 hrs by MTT assay; format: functional, cell-based; settings: HCT-116, 72 h
Outline: (§1)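 Cells kept at 37 °C, 5% CO₂ in RPMI 1640, L-15 or DMEM with 10% FBS and 1% penicillin-streptomycin. Plated at 2-4 × 10³ cells/well and dosed 24 h after plating. After 72 h exposure, MTT added for 2-4 h at 37 °C. Formazan dissolved in DMSO, absorbance read at 570 nm. IC50 is the mean of at least three independent experiments.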

SW-620 = experiment: Antiproliferative activity against human SW-620 cells assessed as inhibition of cell viability measured after 72 hrs by MTT assay; format: functional, cell-based; settings: SW-620, 72 h; outline: as §1
HT-29 [1] = experiment: Antiproliferative activity against human HT-29 cells assessed as inhibition of cell viability measured after 72 hrs by MTT assay; format: functional, cell-based; settings: HT-29, 72 h; outline: as §1
HCT-15 = experiment: Antiproliferative activity against human HCT-15 cells assessed as inhibition of cell viability measured after 72 hrs by MTT assay; format: functional, cell-based; settings: HCT-15, 72 h; outline: as §1
DLD-1 = experiment: Antiproliferative activity against human DLD-1 cells assessed as inhibition of cell viability measured after 72 hrs by MTT assay; format: functional, cell-based; settings: DLD-1, 72 h; outline: as §1
[2] = Toxicity in Balb/c mouse xenografted with human HT-29 cells assessed as reduction in body weight at 30 mg/kg, po administered via gavage measured after 10 days; format: organism-based; settings: in vivo, 240 h, time 10 day
Outline: (§2)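 Female BALB/c nude mice, 6–7 weeks old, injected subcutaneously with 8×10^6 HT29 cells. At about 100 mm³ average tumour volume, mice were randomised into groups (n=5). Dosing was daily oral gavage for 30 days in 10% DMSO/1% Tween-80/saline, with a vehicle group. Tumour size (calipers; 0.5 × shortest diameter² × longest diameter) and body weight were recorded every two days.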

L02 = experiment: Cytotoxicity against human L02 cells assessed as inhibition of cell viability at 0.625 to 40 uM measured after 72 hrs by MTT assay; format: cell-based; settings: l02, 72 h, dose 0.625-40 µM
Outline: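 Cells were grown at 37 °C, 5% CO2, in medium with 10% FBS, and seeded at 2–4×10^3 cells/well. Compound was added 24 h after plating and left for 72 h. MTT (5 mg/mL stock) was then added for 2–4 h at 37 °C, formazan was dissolved in DMSO, and absorbance read at 570 nm. Values are means of at least three independent experiments.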

HT-29 [3] = experiment: Antitumour activity against human HT-29 cells xenografted in Balb/c mouse assessed as inhibition of tumour growth at 30 mg/kg, po administered via gavage for 30 days and measured every 2 days by vernier caliper analysis; format: functional, organism-based; settings: time 30.0 day; outline: as §2

O=c1[nH]cc(F)c(=O)[nH]1 [FLUOROURACIL]
IC50 (HCT-116): 12.3 µM | IC50 (SW-620): 15.3 µM | IC50 (HT-29 [1]): 13.4 µM | IC50 (HCT-15): 10.9 µM | IC50 (DLD-1): 11.4 µM | Activity [2]: Toxic | Activity (L02): Toxic | Activity (HT-29 [3]): Active
